Measurements gathered from unrelated publications.
Each line is one published result; the experiments were not run side by side.

| Structure (SMILES) | tested on | assay | test system | setting | measurement | value |
| --- | --- | --- | --- | --- | --- | --- |
| CN[C@H](CC(C)C)C(=O)N[C@H]1C(=O)N[C@@H](CC(N)=O)C(=O)N[C@H]2C(=O)N[C@H]3C(=O)N[C@H](C(=O)N[C@H](C(=O)O)c4cc(O)cc(O)c4-c4cc3ccc4O)[C@H](O)c3ccc(c(Cl)c3)Oc3cc2cc(c3O[C@@H]2O[C@H](CO)[C@@H](O)[C@H](O)[C@H]2O[C@H]2C[C@](C)(N)[C@H](O)[C@H](C)O2)Oc2ccc(cc2Cl)[C@H]1O | Streptococcus pneumoniae | microbial growth | ATCC49619 | – | MIC | 0.25 µM |
| C=CC(=O)NC1CCN(c2ncc3ncnc(Nc4ccc(Oc5ccc6c(c5)ncn6C)c(C)c4)c3n2)CC1 | LS180 | cell growth or viability | – | – | EC50 | 5480 nM |
| Cl.N[C@@H]1CCN(c2cc(C(=O)NCC(=O)O)ccc2NC(=O)c2cc(Br)c(Br)[nH]2)C1 | Klebsiella pneumoniae | microbial growth, broth dilution | ATCC700603 | – | MIC | > 32 µg/mL |
| C[C@@H]1CC[C@@H]([C@](C)(O)CNCc2cccc(F)c2)[C@H](OCc2ccccc2)C1 | A2780 | cell growth or viability, MTT | – | 10 µM, 72 h | inhibition | 30.6% |
| Cc1[nH]c(C(=O)Nc2ccc(C(=O)NCC(=O)O)cc2N2CCN(C(=O)OC(C)(C)C)CC2)c(Cl)c1Cl | Klebsiella pneumoniae | microbial growth, broth dilution | ATCC700603 | – | MIC | > 32 µg/mL |
| C=C(F)C(=O)N1CCN(c2nc(OC[C@@H]3CCCN3C)nc3c2CCN(c2cccc4cccc(Cl)c24)C3)C[C@@H]1CC#N | NCI-H2122 | cell growth or viability, ATP luminescence | – | – | IC50 | 192 nM |
| COc1ccc(CNC[C@](O)(COCc2ccc(OC)cc2)[C@@H]2CC[C@@H](C)C[C@H]2OCc2ccc(OC)cc2)cc1 | A2780 | cell growth or viability, MTT | – | 10 µM, 72 h | inhibition | 98.7% |
| CO[C@@H]1[C@@H](OC(N)=O)[C@@H](O)[C@H](Oc2ccc3c(O)c(NC(=O)c4ccc(O)c(CC=C(C)C)c4)c(=O)oc3c2C)OC1(C)C | Klebsiella pneumoniae | microbial growth, broth dilution | ATCC10031 | – | MIC | 0.5 µg/mL |
| COc1cccc2c1C(=O)c1c(O)c3c(c(O)c1C2=O)C[C@@](O)(C(=O)CO)C[C@@H]3O[C@H]1C[C@H](N)[C@H](O)[C@H](C)O1 | Caco-2 | cell growth or viability, MTT | – | 12.5 µg/mL, 48 h, serum-free | viability | 40.5% |
| C[C@@H]1CC[C@@H]([C@](C)(O)CNCc2cccc3ccccc23)[C@H](OCc2ccccc2)C1 | A2780 | cell growth or viability, MTT | – | 30 µM, 72 h | inhibition | 94.2% |
| CC(=O)Nc1ccc(Oc2ccc(C(=O)C(Cl)Cl)cc2[N+](=O)[O-])cc1Cl | NCI-H1650 | cell growth or viability, MTT | – | 2.5 µM | inhibition | 77.8% |
| COc1ccc(COC[C@@](O)(CNCc2ccccc2)[C@@H]2CC[C@@H](C)C[C@H]2OCc2ccc(OC)cc2)cc1 | A2780 | cell growth or viability, MTT | – | 30 µM, 72 h | inhibition | 100% |
| NC(=O)c1ccc(Oc2ccc(C(=O)C(Cl)Cl)cc2[N+](=O)[O-])cc1 | NCI-H1650 | cell growth or viability, MTT | – | 2.5 µM | inhibition | 59.3% |
| Cc1[nH]c(C(=O)Nc2ccc(C(=O)NCC(=O)O)cc2N2CC[C@@H](NC(=O)OC(C)(C)C)C2)c(Cl)c1Cl | Klebsiella pneumoniae | microbial growth, broth dilution | ATCC700603 | – | MIC | > 32 µg/mL |
| COc1ccc(CNC[C@](O)(COCc2ccc(F)cc2)[C@@H]2CC[C@@H](C)C[C@H]2OCc2ccc(F)cc2)cc1 | A2780 | cell growth or viability, MTT | – | 10 µM, 72 h | inhibition | 93.8% |
